Test results from ChEMBL document CHEMBL3804796, “Discovery of Novel 3,3-Disubstituted Piperidines as Orally Bioavailable, Potent, and Efficacious HDM2-p53 Inhibitors” (ACS Med Chem Lett, 2016).
Activity calls are given as the source filed them. No cut-off for these calls is given here.

Tests used:
[1] = Antitumor activity against human SJSA1 cells xenografted in nude mouse assessed as tumor growth inhibition at 50 mg/kg, po qd administered with cycle of 3 days on, 4 days off for 30 days relative to control; type: functional; conditions: SJSA-1, po, read-out: TGI
Outline: (§1)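 Nude mice bearing SJSA-1 osteosarcoma xenografts, n = 5 per group. Oral dosing in 20% HPBCD, given either intermittently (daily, 3 days on/4 days off) or continuously daily. Body weight was monitored against a vehicle control group.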

[2] = Antitumor activity against human SJSA1 cells xenografted in nude mouse assessed as tumor growth inhibition at 200 mg/kg, po qd continuously for 30 days relative to control; type: functional; conditions: SJSA-1, po, 720 h, read-out: TGI; outline: as §1
[3] = Clearance in monkey at 1 mg/kg, iv; type: ADME, organism-based, Macaca mulatta; conditions: rhesus monkey, in vivo
[4] = molecular target: T1, Tumour suppressor p53/oncoprotein Mdm2 (Homo sapiens, UniProt Q00987); assay: Inhibition of human recombinant His-tagged MDM2 (1 to 118 residues) interaction with FAM-tagged p53-based peptide (unknown origin) incubated for 15 mins by fluorescence polarization assay; type: protein assay
T1 sequence (P04637 whole entry, the tested form may be a part): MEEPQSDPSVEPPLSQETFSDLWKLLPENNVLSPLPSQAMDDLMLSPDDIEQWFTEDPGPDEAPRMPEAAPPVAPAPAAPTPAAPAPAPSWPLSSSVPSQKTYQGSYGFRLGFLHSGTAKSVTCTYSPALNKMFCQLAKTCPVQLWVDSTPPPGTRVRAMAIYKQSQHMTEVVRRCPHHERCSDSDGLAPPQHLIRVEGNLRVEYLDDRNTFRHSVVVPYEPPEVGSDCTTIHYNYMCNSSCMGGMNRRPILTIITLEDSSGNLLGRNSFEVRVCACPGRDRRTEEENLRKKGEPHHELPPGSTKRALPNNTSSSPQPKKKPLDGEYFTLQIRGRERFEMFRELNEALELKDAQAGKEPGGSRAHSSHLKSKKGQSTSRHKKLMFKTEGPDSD
T1 sequence (Q00987 whole entry, the tested form may be a part): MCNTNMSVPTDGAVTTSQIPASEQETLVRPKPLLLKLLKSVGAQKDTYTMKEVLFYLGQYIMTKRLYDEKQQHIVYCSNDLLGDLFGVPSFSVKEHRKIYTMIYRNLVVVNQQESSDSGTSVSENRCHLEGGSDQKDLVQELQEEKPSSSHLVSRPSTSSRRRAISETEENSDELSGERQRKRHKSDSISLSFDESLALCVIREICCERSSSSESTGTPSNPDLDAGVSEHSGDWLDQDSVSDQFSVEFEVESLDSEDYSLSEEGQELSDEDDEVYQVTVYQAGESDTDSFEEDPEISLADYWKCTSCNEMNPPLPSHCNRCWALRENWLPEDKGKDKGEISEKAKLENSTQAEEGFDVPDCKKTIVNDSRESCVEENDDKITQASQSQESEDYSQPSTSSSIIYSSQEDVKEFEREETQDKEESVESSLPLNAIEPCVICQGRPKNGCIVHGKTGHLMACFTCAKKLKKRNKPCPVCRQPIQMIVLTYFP

[5] = test system: DOHH-2; assay: Antiproliferative activity against human DOHH2 cells expressing wild type p53 after 72 hrs by CellTitre-Glo assay; type: functional, cell-based
Outline: (§2)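 Cell lines exposed to compound for 72 h; viability read by CellTiter-Glo and IC50 derived. p53 coding-region mutation status of each line established by direct sequencing.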

[6] = test system: Mus musculus; assay: Toxicity in nude mouse xenografted with human SJSA1 cells assessed as body weight loss at 50 to 200 mg/kg, po qd administered with cycle of 3 days on, 4 days off for 30 days; type: organism-based, SJSA-1; conditions: in vivo
Outline: (§3)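 Nude mice bearing SJSA-1 osteosarcoma xenografts, n = 5 per group. Dosing was oral in 20% HPBCD, either continuous daily at 100 and 200 mpk or intermittent (daily for 3 days on, 4 days off). Body weight was compared against a vehicle-control group.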

[7] = test system: Daudi; assay: Antiproliferative activity against human Daudi cells expressing wild type p53 after 72 hrs by CellTitre-Glo assay; type: functional, cell-based; outline: as §2
[8] = test system: A498; assay: Antiproliferative activity against human A498 cells expressing wild type p53 after 72 hrs by CellTitre-Glo assay; type: functional, cell-based; outline: as §2
[9] = test system: SJSA-1; assay: Selectivity ratio of IC50 for p53 null human H1299 cells to IC50 for human SJSA1 cells expressing wild type p53; type: functional
Outline: (§4)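 Ratio of two IC50s, each from a 72 h CellTiter-Glo viability assay. p53 coding-region status was confirmed by direct sequencing. The ratio is p53-mutant (SK-UT-1) or p53-null (H1299) IC50 divided by wild-type p53 (SJSA-1 or HCT116) IC50.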

[10] = test system: SJSA-1; assay: Antitumor activity against human SJSA1 cells xenografted in nude mouse assessed as tumor growth inhibition at 100 mg/kg, po qd continuously for 30 days; type: functional, organism-based
Outline: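 Nude mice bearing SJSA-1 osteosarcoma xenografts, 5 per group, dosed orally in 20% HPBCD. Schedules were either continuous daily or intermittent (3 days on, 4 days off), at 100 and 200 mpk. Tumor volume and body weight followed against a vehicle control group.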

[11] = molecular target: T2, Cytochrome P450 3A4 (Homo sapiens, UniProt P08684); assay: Inhibition of CYP3A4 (unknown origin); type: ADME
T2 sequence (P08684 whole entry): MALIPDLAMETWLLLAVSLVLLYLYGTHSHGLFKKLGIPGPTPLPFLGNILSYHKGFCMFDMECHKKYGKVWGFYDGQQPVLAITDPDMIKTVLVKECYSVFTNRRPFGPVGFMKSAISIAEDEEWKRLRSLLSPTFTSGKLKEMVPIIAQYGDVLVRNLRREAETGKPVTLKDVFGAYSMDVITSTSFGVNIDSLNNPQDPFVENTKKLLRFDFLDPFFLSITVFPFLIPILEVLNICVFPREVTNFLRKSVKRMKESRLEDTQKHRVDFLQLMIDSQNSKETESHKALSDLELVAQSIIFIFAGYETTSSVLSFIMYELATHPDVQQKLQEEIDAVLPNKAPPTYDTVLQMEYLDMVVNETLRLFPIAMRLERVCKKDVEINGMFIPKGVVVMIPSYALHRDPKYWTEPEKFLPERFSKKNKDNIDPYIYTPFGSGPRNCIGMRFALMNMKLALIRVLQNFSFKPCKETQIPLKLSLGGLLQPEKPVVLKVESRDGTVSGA

[12] = test system: Rhesus monkey; assay: Dose normalized AUC (0 to 24 hrs) in monkey at 1 mg/kg, po administered as single dose; type: ADME, organism-based, Macaca mulatta; conditions: in vivo
Outline: (§5)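 Single oral dose of 1 mg/kg. Vehicle was 20% HPBCD for mouse and 0.4% HPMC for dog and monkey. Plasma AUC over 0–24 h, dose-normalized, reported in μM·h.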

[13] = test system: ML-2; assay: Antiproliferative activity against human ML2 cells expressing wild type p53 after 72 hrs by CellTitre-Glo assay; type: functional, cell-based; outline: as §2
[14] = test system: CAKI-1; assay: Antiproliferative activity against human Caki1 cells expressing wild type p53 after 72 hrs by CellTitre-Glo assay; type: functional, cell-based; outline: as §2
[15] = test system: Mus musculus; assay: Dose normalized AUC (0 to 24 hrs) in mouse at 1 mg/kg, po administered as single dose; type: ADME, organism-based; conditions: in vivo; outline: as §5
[16] = test system: ZR-75-1; assay: Antiproliferative activity against human ZR-75-1 cells expressing wild type p53 after 72 hrs by CellTitre-Glo assay; type: functional, cell-based; outline: as §2
[17] = molecular target: Cytochrome P450 2C9 (Homo sapiens, UniProt P11712); assay: Inhibition of CYP2C9 (unknown origin); type: ADME
Sequence of Cytochrome P450 2C9 (P11712 whole entry): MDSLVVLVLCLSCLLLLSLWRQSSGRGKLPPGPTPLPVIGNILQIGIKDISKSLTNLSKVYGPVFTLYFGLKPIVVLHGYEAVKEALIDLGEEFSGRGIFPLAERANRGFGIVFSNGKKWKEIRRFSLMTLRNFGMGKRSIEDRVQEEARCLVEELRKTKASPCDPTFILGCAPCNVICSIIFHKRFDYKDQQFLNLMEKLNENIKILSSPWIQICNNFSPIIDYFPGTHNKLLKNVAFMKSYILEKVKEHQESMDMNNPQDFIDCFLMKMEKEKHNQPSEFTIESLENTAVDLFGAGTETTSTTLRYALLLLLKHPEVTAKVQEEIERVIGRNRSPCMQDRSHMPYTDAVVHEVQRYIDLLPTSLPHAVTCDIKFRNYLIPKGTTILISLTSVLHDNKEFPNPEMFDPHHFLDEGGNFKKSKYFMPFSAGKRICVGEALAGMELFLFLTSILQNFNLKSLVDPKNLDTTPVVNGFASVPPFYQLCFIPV

[18] = Intrinsic clearance in human liver microsomes; type: ADME; conditions: read-out: CLH
[19] = test system: Mus musculus; assay: Toxicity in nude mouse xenografted with human SJSA1 cells assessed as body weight loss at 100 to 200 mg/kg, po qd continuously for 30 days; type: organism-based, SJSA-1; conditions: in vivo, 720 h; outline: as §3
[20] = molecular target: T2, Cytochrome P450 3A4; assay: Time dependent inhibition of CYP3A4 (unknown origin); type: ADME
[21] = test system: HCT-116; assay: Selectivity ratio of IC50 for human SK-UT-1 cells harboring mutant p53 to IC50 for human HCT116 cells expressing wild type p53; type: functional; outline: as §4
[22] = test system: SK-UT-1; assay: Antiproliferative activity against human SK-UT-1 cells harboring mutant p53 after 72 hrs by CellTitre-Glo assay; type: functional, cell-based; conditions: SK-UT-1, 72 h
Outline: (§6)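 Cancer cell lines of known p53 coding-region status (checked by direct sequencing) were exposed to the compound for 72 h. Viability was read with CellTiter-Glo, and the IC50 was taken from these readings.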

[23] = molecular target: Cytochrome P450 2D6 (Homo sapiens, UniProt P10635); assay: Inhibition of CYP2D6 (unknown origin); type: ADME
Sequence of Cytochrome P450 2D6 (P10635 whole entry): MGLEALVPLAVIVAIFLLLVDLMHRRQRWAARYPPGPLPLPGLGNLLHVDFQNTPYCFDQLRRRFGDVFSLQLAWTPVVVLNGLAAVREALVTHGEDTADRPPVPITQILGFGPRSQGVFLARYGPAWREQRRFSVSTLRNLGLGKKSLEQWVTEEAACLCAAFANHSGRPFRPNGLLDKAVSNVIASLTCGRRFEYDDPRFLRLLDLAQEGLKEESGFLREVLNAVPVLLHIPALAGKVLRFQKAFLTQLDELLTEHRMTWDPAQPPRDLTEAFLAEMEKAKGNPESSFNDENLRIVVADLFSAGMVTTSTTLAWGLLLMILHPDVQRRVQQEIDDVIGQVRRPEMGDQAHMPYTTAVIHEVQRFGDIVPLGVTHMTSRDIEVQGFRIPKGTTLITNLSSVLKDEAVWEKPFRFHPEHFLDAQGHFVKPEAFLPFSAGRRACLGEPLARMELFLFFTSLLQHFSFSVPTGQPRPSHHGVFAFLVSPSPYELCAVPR

[24] = molecular target: T1, Tumour suppressor p53/oncoprotein Mdm2; assay: Inhibition of MDM2/p53 interaction in human HCT116 cells assessed as activation of p53 transcription by luciferase reporter gene assay; type: cell-based, HCT-116
Outline: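 p53 transcriptional activation measured in HCT116 cells with a p53 response element–driven luciferase reporter (P53RE-Luc).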

[25] = test system: MOLT-3; assay: Antiproliferative activity against human MOLT3 cells expressing wild type p53 after 72 hrs by CellTitre-Glo assay; type: functional, cell-based; outline: as §2
[26] = test system: HCT-116; assay: Selectivity ratio of IC50 for p53 null human H1299 cells to IC50 for human HCT116 cells expressing wild type p53; type: functional; outline: as §4
[27] = test system: A2780; assay: Antitumor activity against human A2780 cells xenografted in nude mouse harboring wild type p53 assessed as tumor growth inhibition at 50 mg/kg, po bid continuously for 15 days coadministered with 40 mg/kg, ip, once weekly docetaxel relative to control; type: functional
Outline: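 Wild-type p53 mice bearing A2780 ovarian xenografts. The test agent was given at 50 mg/kg orally twice daily, continuously. Docetaxel was given at 40 mg/kg ip weekly, twice in total. Each was given alone and in combination. Read-out was tumor growth inhibition.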

[28] = test system: NCI-H460; assay: Antiproliferative activity against human NCI-H460 cells expressing wild type p53 after 72 hrs by CellTitre-Glo assay; type: functional, cell-based; outline: as §2
[29] = test system: BC1; assay: Antiproliferative activity against human BC1 cells expressing wild type p53 after 72 hrs by CellTitre-Glo assay; type: functional, cell-based; outline: as §2
[30] = test system: A2780; assay: Antiproliferative activity against human A2780 cells expressing wild type p53 after 72 hrs by CellTitre-Glo assay; type: functional, cell-based; outline: as §2
[31] = test system: MES-SA; assay: Antiproliferative activity against human MES-SA cells expressing wild type p53 after 72 hrs by CellTitre-Glo assay; type: functional, cell-based; outline: as §2
[32] = Antiproliferative activity against human HCT116 cells expressing wild type p53 after 72 hrs by CellTitre-Glo assay; type: functional, cell-based; conditions: HCT-116, 72 h; outline: as §6
[33] = Fraction unbound in dog plasma; type: ADME, cell-free, Canis lupus familiaris
[34] = Fraction unbound in human plasma; type: ADME, cell-free

CCC[C@H]1N(C(=O)c2cnccc2C(F)(F)F)CCC[C@@]1(Oc1csc(C(F)(F)F)c1)C(=O)N1CCN(c2ccccc2OCCCC(=O)O)CC1
inhibition in vivo at 50 mg/kg [1]: 92% | inhibition in vivo at 200 mg/kg [2]: 60% | clearance [3]: 23 mL/min/kg | IC50 [4]: 7 nM | Activity [5]: Active | Activity [6]: Non-toxic | Activity [7]: Active | Activity [8]: Active | Ratio IC50 [9]: >500 | TGI [10]: Active | IC50 [11]: > 50000 nM | AUC/dose [12]: 0.2 µM·h | Activity [13]: Active | Activity [14]: Active | AUC/dose [15]: 0.1 µM·h | Activity [16]: Active | IC50 [17]: > 50000 nM | CLint scaled [18]: 3 mL/min/kg | Activity [19]: Non-toxic | TDI [20]: Active | Ratio IC50 [21]: >500 | IC50 [22]: > 50000 nM | IC50 [23]: > 50000 nM | EC50 [24]: 100 nM | Activity [25]: Active | Ratio IC50 [26]: >500 | TGI [27]: 81% | Activity [28]: Active | Activity [29]: Active | Activity [30]: Active | Activity [31]: Active | IC50 [32]: 180 nM | fraction unbound [33]: 0.02 | fraction unbound [34]: 0.04
